Inconclusive results are not listed.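 Rule for the calls, unless noted: active = RAM network inhibition above 8.4% in each of two replicates, 3 SD over the compound average; inconclusive = above 8.4% inhibition in only one replicate; inactive = 8.4% inhibition or less in each replicate.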
Legend:
[1] = S. cerevisiae growth inhibition in permissive medium (OD615), pilot counter-assay for S. cerevisiae lifespan shortening project, permissive growth control (AID 705;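 active = growth inhibition above 25% in both replicates, a cutoff set 3 SD above the mean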); details: OD615, 24 h, at 10 µM, active compounds read high
Outline: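 Timing: 24 h exposure, 30 °C / Material: Saccharomyces cerevisiae strain carrying genetically modified DeaD replicative-lifespan system / Signal: OD at 615 nm / Compound: 10 µM single dose, 0.25% DMSO / Medium: SC raffinose/galactose permissive medium / Evaluation: reduction in yeast growth (OD615)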

[2] = S. cerevisiae growth inhibition in restrictive medium, OD615, pilot screen, restrictive growth control, yeast lifespan reduction project (AID 706;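 active = growth inhibition above a set limit, 3 SD over mean compound inhibition, in both replicates, cut at about 43% in these data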;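 note: modified DeaD lifespan yeast strain shifted to restrictive glucose medium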); details: OD615, 48 h, at 10 µM, active compounds read high
Outline: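 System: Engineered S. cerevisiae DeaD strain | Detection: OD615 | Buffer or medium: CSMM-D glucose medium | Doses: 10 µM compound, 0.25% DMSO | Timing: 4 h pre-growth plus 48 h compound exposure, 30 °C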

[3] = doxorubicin toxicity protection in MRP-1 cells – H69AR cells, CellTiter-Glo, duplicate, MRP-1 activator project, pilot screen (AID 807;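 active = viability increase at or above a cutoff of the median across tested compounds plus 3 SD, cut at about 8.5% in these data, passing the limit was not always enough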;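 note: compound pretreatment 18-22 h then 72 h combined with doxorubicin; 0% = doxorubicin alone and 100% = vehicle without doxorubicin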); details: H69AR viability with doxorubicin, CellTiter-Glo luminescence; at 10 µM; active compounds read high
[4] = viability of HCT116 without oncogenic beta-catenin – human colon tumor cells, pilot screen (AID 823;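 active = cell viability at or below a set limit in both duplicate runs, the limit being the all-compound median minus 4 SD, cut at about 23% in these data, passing the limit was not always enough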;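 note: 0% = wells killed by 20 µM Hyamine and 100% = untreated DMSO cell wells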); details: HCT116 beta-catenin knockout viability, CellTiter-Glo, 60 h; at 10 µM; active compounds read low
[5] = viability of PTEN-null HCT116 cells – cell-based, HCT116 clonal line, CellTiter-Glo, pilot screen (AID 824;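 active = viability at or below 27.92% in each of two runs, the all-compound median minus 4 SD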;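 note: 0% = 20 µM Hyamine control and 100% = vehicle cell control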); details: HCT116 PTEN-deleted viability, 60 h, at 10 µM, active compounds read low
[6] = RAM pathway blockade in budding yeast – dse1pr::URA3 reporter, 5-FOA selection, pilot screen (AID 869;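 active = inhibition over a set limit, the all-compound mean plus 3 SD, in both replicate runs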;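 note: 0% = DMSO wells with no growth and 100% = 10 µM 1-NA-PP1 with full growth; RAM network block rescues cells from 5-FOA so hits raise OD615 growth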); details: S. cerevisiae dse1pr::URA3 5-FOA growth, OD615, 2 d; at 10 µM; active compounds read high; strain carries analog-sensitive mutant Cbk1 kinase
[7] = RAM signaling pathway blockade in yeast – S. cerevisiae, Pdr1DBD-CYC8 efflux-inhibited sensitized strain, primary screen (AID 1298);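 note: 0% = DMSO untreated cells without growth and 100% = 10 µM 1-NA-PP1 full growth; higher means more yeast growth rescued from 5-FOA killing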; details: S. cerevisiae cbk1-as DSE1-URA3 strain, 5-FOA growth OD615, 2 d; at 50 µM; active compounds read high

CC(C)(C)c1ccc(-c2cc(N)n[nH]2)cc1
inactive: growth inhibition [1] 2.28% | growth inhibition [2] 13.2% | viability increase [3] -2.81% | viability [4] 95.5% | viability [5] 90.1% | inhibition [6] 2.32% | RAM network inhibition [7] 2.2%

Cc1cccc(OCC2=N/C(=C\N(C)C)C(=O)O2)c1
inactive: growth inhibition [1] -21.7% | growth inhibition [2] -9.04% | viability increase [3] -0.64% | viability [4] 97.2% | viability [5] 91.3% | inhibition [6] 1.48% | RAM network inhibition [7] 2.9%

O=S(=O)(Nc1ccc2nc(C(F)(F)F)[nH]c2c1)c1ccccc1
inactive: growth inhibition [1] -1.94% | growth inhibition [2] -0.635% | viability increase [3] 0.27% | viability [4] 85.5% | viability [5] 82% | inhibition [6] 0.97% | RAM network inhibition [7] 1.68%

Clc1ccc(NCn2cncn2)nc1
inactive: growth inhibition [1] 12.6% | growth inhibition [2] 7.94% | viability increase [3] -1.55% | viability [4] 96.5% | viability [5] 93.5% | inhibition [6] 2.67% | RAM network inhibition [7] 3.18%

O=C(c1cc2ccccn2n1)N1CCN(c2ccccn2)CC1
inactive: growth inhibition [1] -2.62% | growth inhibition [2] 7.25% | viability increase [3] 2.16% | viability [4] 103% | viability [5] 106% | inhibition [6] 0.94% | RAM network inhibition [7] 4.4%

CCOC(=O)C1C(=O)CC(C)(O)C(C(=O)OCC)C1c1cccs1 (stereo not drawn)
inactive: growth inhibition [1] -3.39% | growth inhibition [2] -20.4% | viability increase [3] -2.92% | viability [4] 90% | viability [5] 89.2% | inhibition [6] 2.07% | RAM network inhibition [7] 4.69%

COc1cccc(C2CC(c3ccccc3OC)n3ncnc3N2)c1 (stereo not drawn)
inactive: growth inhibition [1] -4.81% | growth inhibition [2] 8.07% | viability increase [3] -5.2% | viability [4] 90.1% | viability [5] 71.2% | inhibition [6] 0.455% | RAM network inhibition [7] -0.26%

CN(CCc1ccccn1)C(=O)Nc1ccc(F)cc1
inactive: growth inhibition [1] -7.65% | growth inhibition [2] -14.7% | viability increase [3] -1.63% | viability [4] 108% | viability [5] 98% | inhibition [6] 0.71% | RAM network inhibition [7] 5.39%

Cn1cccc1Cc1nnc(SCC(=O)N2CCCCCC2)n1CCc1ccccc1
inactive: growth inhibition [1] 10% | growth inhibition [2] 25.7% | viability increase [3] -1.8% | viability [4] 95.2% | viability [5] 96.1% | inhibition [6] 2.48% | RAM network inhibition [7] 2.94%

CCOC(=O)N1CCC(N2C(=O)c3ccc(C(=O)NCc4ccc(F)cc4)cc3C2=O)CC1
inactive: growth inhibition [1] -0.31% | growth inhibition [2] -4.59% | viability increase [3] -1.21% | viability [4] 98.1% | viability [5] 100% | inhibition [6] 3.25% | RAM network inhibition [7] 8.97%

Cc1ccc(C)c(S(=O)(=O)NC(CC(C)C)C(=O)O)c1 (stereo not drawn)
inactive: growth inhibition [1] -9.28% | growth inhibition [2] -29.3% | viability increase [3] -1.32% | viability [4] 105% | viability [5] 102% | inhibition [6] 1.69% | RAM network inhibition [7] 2.5%

COc1ccc(OC)c(NC(=O)Nc2ccccc2C)c1
inactive: growth inhibition [1] -3.12% | growth inhibition [2] -16.3% | viability increase [3] -3.16% | viability [4] 102% | viability [5] 95.9% | inhibition [6] 1.13% | RAM network inhibition [7] 1.79%

C=CCn1c(NCc2cc(C)ccc2O)nc2ccccc21
inactive: growth inhibition [1] -18.2% | growth inhibition [2] -17.9% | viability increase [3] -2.74% | viability [4] 82.8% | viability [5] 70.6% | inhibition [6] -0.74% | RAM network inhibition [7] 2.04%

O=C(O)c1ccc(NC(=O)C2C3CCC(C3)C2C(=O)O)cc1 (stereo not drawn)
inactive: growth inhibition [1] 7% | growth inhibition [2] -0.915% | viability increase [3] -0.12% | viability [4] 101% | viability [5] 98.8% | inhibition [6] 0.345% | RAM network inhibition [7] 0.46%

Cc1ccccc1-n1c(Cn2c(=O)sc3ccccc32)nnc1SCC(=O)N1CCOCC1
inactive: growth inhibition [1] -5.92% | growth inhibition [2] -11.6% | viability increase [3] -1.91% | viability [4] 102% | viability [5] 100% | inhibition [6] 1.56% | RAM network inhibition [7] 1.01%

COc1ccc(-c2nc3n(n2)C(c2ccccc2Cl)C(C(N)=O)=C(C)N3)cc1 (stereo not drawn)
inactive: growth inhibition [1] -14.2% | growth inhibition [2] 0.71% | viability increase [3] -0.48% | viability [4] 96.9% | viability [5] 96.2% | inhibition [6] 1.66% | RAM network inhibition [7] -1.36%

COc1ccc(-c2nc(CS(=O)CC(=O)N3CCc4ccccc4C3)c(C)o2)cc1 (stereo not drawn)
inactive: growth inhibition [1] 2.66% | growth inhibition [2] 32.7% | viability increase [3] -2.66% | viability [4] 85.6% | viability [5] 88.8% | inhibition [6] 1.13% | RAM network inhibition [7] 3.48%

CCOC(=O)c1c(NC(=O)c2cc(C3CC3)on2)sc2c1CCCC2
inactive: growth inhibition [1] -9.14% | growth inhibition [2] 0.505% | viability increase [3] -1.3% | viability [4] 102% | viability [5] 97.5% | inhibition [6] 1.49% | RAM network inhibition [7] 8.09%

O=C(c1ccccc1)c1ccc2nc(N3CCN(C(=O)c4ccco4)CC3)c3nncn3c2c1
inactive: growth inhibition [1] -3.47% | growth inhibition [2] 11.3% | viability increase [3] -3.94% | viability [4] 65.3% | viability [5] 72.7% | inhibition [6] 2.05% | RAM network inhibition [7] -0.16%

COc1ccc(C2C3=C(CC(C)(C)CC3=O)Nc3c2c(=O)[nH]c(=O)n3Cc2ccccc2)cc1 (stereo not drawn)
inactive: growth inhibition [1] -7% | growth inhibition [2] 6.84% | viability increase [3] -2.53% | viability [4] 89.5% | viability [5] 74.5% | inhibition [6] 1.65% | RAM network inhibition [7] 6.38%

COC(=O)c1ccc(OCC(O)CN(CC(C)C)CC(C)C)cc1 (stereo not drawn)
inactive: growth inhibition [1] -3.55% | growth inhibition [2] -4.33% | viability increase [3] -1.4% | viability [4] 76.1% | viability [5] 86.4% | inhibition [6] 1.47% | RAM network inhibition [7] 2.82%

CCC1CCCCN1Cc1nc2c(c(=O)n(C)c(=O)n2C)n1Cc1cccc2ccccc12 (stereo not drawn)
inactive: growth inhibition [1] -13.7% | growth inhibition [2] -7.96% | viability increase [3] -1.54% | viability [4] 92.5% | viability [5] 83.1% | inhibition [6] 0.67% | RAM network inhibition [7] 8.51%

CCOc1ccc2ccccc2c1C(=O)Nc1cc(=O)n(C)c(=O)n1C
inactive: growth inhibition [1] -8.05% | growth inhibition [2] -21.5% | viability increase [3] 0.11% | viability [4] 107% | viability [5] 94.4% | inhibition [6] 1.17% | RAM network inhibition [7] -1.04%

Cc1cccc(-n2ccnc2SCC(=O)Nc2nnc(C)s2)c1
inactive: growth inhibition [1] -5.12% | growth inhibition [2] 20.3% | viability increase [3] -4.56% | viability [4] 76.9% | viability [5] 72.8% | inhibition [6] 1.13% | RAM network inhibition [7] 6.22%

Reference: PubChem BioAssay
